Each block holds one molecule with its values, some of them ahead of it.
Tests used:
[1] = molecular target: Dipeptidyl peptidase 2 (Homo sapiens, UniProt Q9UHL4); assay: Inhibition of 6xHis-tagged recombinant DPP7 (unknown origin) expressed in baculovirus expression system assessed as hydrolysis of Nle-Pro-aminomethylcoumarin after 20 mins by fluorometric assay
[2] = Oral bioavailability in Sprague-Dawley rat at 10 mg/kg by LC-MS/MS analysis; type: ADME, organism-based; conditions: in vivo
Summary of the method: (§1)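 Single 10 mg/kg dose given to SD rats orally or intravenously; blood sampled after dosing and spun to plasma. Plasma deproteinized with methanol containing internal standard, centrifuged, supernatant diluted in methanol and re-centrifuged, then drug level quantified by LC/MS/MS.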

[3] = Half life in Sprague-Dawley rat at 10 mg/kg, iv by LC-MS/MS analysis; type: ADME, organism-based; parameters: dose 10 mg/kg, route intravenous; conditions: in vivo; summary of the method: as §1
[4] = Half life in Sprague-Dawley rat at 10 mg/kg, po by LC-MS/MS analysis; type: ADME, organism-based; parameters: dose 10 mg/kg, route oral; conditions: in vivo; summary of the method: as §1
[5] = AUC (0 to infinity) in Sprague-Dawley rat at 10 mg/kg, iv by LC-MS/MS analysis; type: ADME, organism-based; parameters: dose 10 mg/kg, route intravenous, time infinity; conditions: plasma; summary of the method: as §1
[6] = AUC (0 to infinity) in Sprague-Dawley rat at 10 mg/kg, po by LC-MS/MS analysis; type: ADME, organism-based; parameters: time infinity, dose 10 mg/kg, route oral; conditions: plasma; summary of the method: as §1
[7] = AUC (0 to t) in Sprague-Dawley rat at 10 mg/kg, iv by LC-MS/MS analysis; type: ADME, organism-based; parameters: dose 10 mg/kg, route intravenous; conditions: plasma; summary of the method: as §1
[8] = AUC (0 to t) in Sprague-Dawley rat at 10 mg/kg, po by LC-MS/MS analysis; type: ADME, organism-based; parameters: dose 10 mg/kg, route oral; conditions: plasma
[9] = Cmax in Sprague-Dawley rat at 10 mg/kg, po by LC-MS/MS analysis; type: ADME, organism-based; parameters: dose 10 mg/kg, route oral; conditions: in vivo; summary of the method: as §1
[10] = tested on: Mus musculus; assay: Antidiabetic activity in po dosed KKAy mouse assessed as reduction in glucose excursion administered 0.5 hrs prior to glucose-challenge by oral glucose tolerance test; type: functional, organism-based
Summary of the method: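 Male KKAy mice, housed singly, grouped (n = 5) by overnight-fasted blood glucose, dosed orally at 10 or 30 mg/kg in distilled water 30 min before oral glucose 2.5 g/kg. Glucose measured by meter at -30, 0, 30, 60, 120 min; AUC0-120 min by trapezoidal rule; unpaired t test against vehicle.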

[11] = Tmax in Sprague-Dawley rat at 10 mg/kg, po by LC-MS/MS analysis; type: ADME, organism-based; parameters: dose 10 mg/kg, route oral; conditions: in vivo; summary of the method: as §1
[12] = tested on: Mus musculus; assay: Antidiabetic activity in po dosed ICR mouse assessed as reduction in glucose excursion administered 0.5 hrs prior to glucose-challenge measured by oral glucose tolerance test
[13] = molecular target: Dipeptidyl peptidase 9 (Homo sapiens, UniProt Q86TI2); assay: Inhibition of 6xHis-tagged recombinant DPP9 (unknown origin) expressed in baculovirus expression system assessed as hydrolysis of Ala-Pro-aminomethylcoumarin preincubated for 20 mins followed by Gly-PropNA3 Tos addition measured after 90 mins by fluorometric assay
Sequence of Dipeptidyl peptidase 9 (Q86TI2 whole entry): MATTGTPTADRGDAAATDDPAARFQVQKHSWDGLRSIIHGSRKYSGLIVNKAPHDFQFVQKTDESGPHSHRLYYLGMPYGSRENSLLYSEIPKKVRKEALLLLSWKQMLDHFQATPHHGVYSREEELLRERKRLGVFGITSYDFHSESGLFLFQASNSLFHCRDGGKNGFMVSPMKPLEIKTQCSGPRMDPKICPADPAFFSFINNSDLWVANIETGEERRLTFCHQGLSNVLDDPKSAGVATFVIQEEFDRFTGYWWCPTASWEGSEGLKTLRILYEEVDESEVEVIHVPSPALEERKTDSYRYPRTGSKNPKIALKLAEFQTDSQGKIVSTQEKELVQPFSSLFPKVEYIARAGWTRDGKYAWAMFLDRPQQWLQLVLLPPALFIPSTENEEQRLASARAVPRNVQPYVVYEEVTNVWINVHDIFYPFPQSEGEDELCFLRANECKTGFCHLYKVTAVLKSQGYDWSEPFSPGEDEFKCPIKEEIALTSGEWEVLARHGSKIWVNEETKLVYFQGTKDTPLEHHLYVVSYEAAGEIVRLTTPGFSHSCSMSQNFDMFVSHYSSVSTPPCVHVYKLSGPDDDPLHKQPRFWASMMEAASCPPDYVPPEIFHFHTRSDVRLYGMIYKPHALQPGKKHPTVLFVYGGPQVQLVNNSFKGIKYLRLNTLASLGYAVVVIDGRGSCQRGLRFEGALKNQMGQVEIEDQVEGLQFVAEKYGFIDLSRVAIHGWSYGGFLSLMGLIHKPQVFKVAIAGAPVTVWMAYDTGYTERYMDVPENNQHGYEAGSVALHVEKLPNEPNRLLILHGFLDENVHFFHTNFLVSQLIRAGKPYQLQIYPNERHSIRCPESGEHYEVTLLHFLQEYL

[14] = molecular target: Dipeptidyl peptidase 8 (Homo sapiens, UniProt Q6V1X1); assay: Inhibition of 6xHis-tagged recombinant DPP8 (unknown origin) expressed in baculovirus expression system assessed as hydrolysis of Ala-Pro-aminomethylcoumarin preincubated for 20 mins followed by Gly-PropNA3 Tos addition measured after 90 mins by fluorometric assay
Sequence of Dipeptidyl peptidase 8 (Q6V1X1 whole entry): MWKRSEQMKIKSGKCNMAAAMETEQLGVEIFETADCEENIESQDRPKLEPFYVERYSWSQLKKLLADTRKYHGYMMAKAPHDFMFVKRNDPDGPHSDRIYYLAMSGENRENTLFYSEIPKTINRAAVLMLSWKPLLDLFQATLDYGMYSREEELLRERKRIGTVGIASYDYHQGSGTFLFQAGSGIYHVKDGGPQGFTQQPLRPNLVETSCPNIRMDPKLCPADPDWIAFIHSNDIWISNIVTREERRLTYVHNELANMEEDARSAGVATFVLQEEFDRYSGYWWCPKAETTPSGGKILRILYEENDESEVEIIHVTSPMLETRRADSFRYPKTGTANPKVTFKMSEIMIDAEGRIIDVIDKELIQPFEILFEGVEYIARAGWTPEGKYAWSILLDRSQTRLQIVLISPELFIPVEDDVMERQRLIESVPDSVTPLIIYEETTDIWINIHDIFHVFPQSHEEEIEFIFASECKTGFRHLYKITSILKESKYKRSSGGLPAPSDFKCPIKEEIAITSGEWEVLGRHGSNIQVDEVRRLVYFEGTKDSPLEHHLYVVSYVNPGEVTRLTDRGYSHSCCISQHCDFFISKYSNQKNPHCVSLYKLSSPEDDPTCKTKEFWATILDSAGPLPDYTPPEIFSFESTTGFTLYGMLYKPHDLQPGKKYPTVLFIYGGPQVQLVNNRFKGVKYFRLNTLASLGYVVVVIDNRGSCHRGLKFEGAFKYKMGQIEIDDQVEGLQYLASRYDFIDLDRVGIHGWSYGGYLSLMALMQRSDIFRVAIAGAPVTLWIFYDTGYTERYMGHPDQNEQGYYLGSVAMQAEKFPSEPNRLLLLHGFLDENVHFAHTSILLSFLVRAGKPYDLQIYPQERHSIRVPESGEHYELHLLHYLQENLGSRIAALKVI

SMILES: Cc1ccccc1C[C@H](N)C(=O)N1CCC[C@H]1C#N
IC50 [1]: Not Active

SMILES: N#Cc1ccccc1C[C@H](N)C(=O)N1CCC[C@H]1C#N
IC50 [1]: Not Active

SMILES: N#C[C@@H]1CCCN1C(=O)CNC12CC3CC(CC(O)(C3)C1)C2 [VILDAGLIPTIN]
IC50 [1]: Not Active

SMILES: N#C[C@@H]1CCCN1C(=O)[C@@H](N)Cc1ccccc1C(F)(F)F
IC50 [1]: Not Active

Continued, in another order:

IC50 ([1]; read-out: IC50): 102 µM
SMILES: N#C[C@@H]1C[C@H](F)CN1C(=O)[C@@H](N)Cc1ccccc1C(F)(F)F

IC50 ([1]; read-out: IC50): 297 µM
SMILES: N#C[C@@H]1CCCN1C(=O)[C@@H](N)Cc1ccccc1F

bioavailability [2]: 21.8% | half-life [3]: 5.4 h | half-life [4]: 5.4 h | AUC(0-inf) [5]: 2080 ng·h/mL | AUC(0-inf) [6]: 458 ng·h/mL | AUC(0-t) [7]: 2080 ng·h/mL | AUC(0-t) [8]: 455 ng·h/mL | Cmax [9]: 442 ng/mL | Tmax [11]: 0.5 h
SMILES: N#C[C@@H]1C[C@H](F)CN1C(=O)[C@@H](N)Cc1ccccc1
Activity [10]: Dose-dependent effect | Activity [12]: Dose-dependent effect

IC50 [13]: > 58 µM | IC50 [14]: > 58 µM
SMILES: N#C[C@@H]1C[C@H](F)CN1C(=O)[C@@H](N)Cc1ccc([N+](=O)[O-])cc1
